These results are taken from ChEMBL document CHEMBL1146074, “Design and synthesis of 1-indol-1-yl-propan-2-ones as inhibitors of human cytosolic phospholipase A2alpha” (J Med Chem, 2006).

Test [1] deals with T1, Cytosolic phospholipase A2 (Homo sapiens, UniProt P47712).
T1 sequence (P47712 whole entry): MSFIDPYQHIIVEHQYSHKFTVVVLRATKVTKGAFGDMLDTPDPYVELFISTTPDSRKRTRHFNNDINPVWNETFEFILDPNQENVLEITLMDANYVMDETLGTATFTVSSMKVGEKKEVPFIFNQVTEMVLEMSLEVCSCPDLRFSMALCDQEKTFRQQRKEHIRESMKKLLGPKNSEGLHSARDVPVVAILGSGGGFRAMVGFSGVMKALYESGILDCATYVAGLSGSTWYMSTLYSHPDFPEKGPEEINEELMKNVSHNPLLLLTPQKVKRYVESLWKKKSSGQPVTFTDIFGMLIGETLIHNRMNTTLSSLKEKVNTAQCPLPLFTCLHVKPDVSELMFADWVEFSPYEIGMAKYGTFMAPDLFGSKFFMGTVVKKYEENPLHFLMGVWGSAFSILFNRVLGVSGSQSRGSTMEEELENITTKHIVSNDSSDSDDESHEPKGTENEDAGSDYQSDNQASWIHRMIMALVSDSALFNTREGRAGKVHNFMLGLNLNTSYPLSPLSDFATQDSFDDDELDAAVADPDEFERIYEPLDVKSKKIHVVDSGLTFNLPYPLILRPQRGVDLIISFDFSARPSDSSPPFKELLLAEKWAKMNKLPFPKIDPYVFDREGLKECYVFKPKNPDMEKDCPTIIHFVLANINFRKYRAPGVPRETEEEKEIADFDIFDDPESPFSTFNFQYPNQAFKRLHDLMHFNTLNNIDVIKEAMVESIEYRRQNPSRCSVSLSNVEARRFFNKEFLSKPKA
As to the kind of experiment: Inhibition of human isolated cPLA2-alpha by vesicle assay. An outline of the steps: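 Test compounds were at most 10 µM. Arachidonic acid formed was cleaned up by solid-phase extraction and quantified by reversed-phase HPLC with UV at 200 nm. IC50 values are means of at least two independent determinations.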

Test [2] concerns the target T1, Cytosolic phospholipase A2. As to the kind of experiment: Inhibition of cPLA2alpha activity assessed by A23187-induced arachidonic acid release in human platelet. The format is functional. An outline of the steps: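 Intact human platelets stimulated with calcium ionophore A23187 (1 µM final) for 1 min, with ETYA added to block cyclooxygenase-1 and 12-lipoxygenase. Released arachidonic acid was measured by RP18 HPLC (acetonitrile/10 mM ammonium phosphate pH 7.4, 50:50) with UV at 200 nm, using an internal standard. IC50 values are means of at least two independent determinations.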

Test [3] deals with T1, Cytosolic phospholipase A2. As to the kind of experiment: Inhibition of cPLA2-alpha activity assessed by TPA-induced arachidonic acid release in human platelet. In kind it is functional. The method in brief: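 Intact human platelets stimulated with TPA (2 µM final) for 60 min, with the cyclooxygenase/12-lipoxygenase inhibitor ETYA added. Released arachidonic acid was quantified by RP18 HPLC with UV at 200 nm, using an internal standard. Parallel incubations without TPA were used to calculate specific hydrolysis. IC50 values are means of at least two independent determinations.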

For test [4], the target named is T2, Cytosolic phospholipase A2 (Homo sapiens) (UniProt P47712).
T2 sequence (whole entry): T1 sequence (P47712 whole entry)
As to the kind of experiment: Inhibition of human isolated cPLA2-alpha by vesicle assay at 10 uM.

Test [5] has as its target T2, Cytosolic phospholipase A2 (Homo sapiens). As to the kind of experiment: Inhibition of cPLA2-alpha activity assessed by A23187-induced arachidonic acid release in human platelet at 10 uM. The format is functional. The method in brief: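 Intact human platelets, with the dual cyclooxygenase/12-lipoxygenase inhibitor ETYA added, stimulated with calcium ionophore A23187 (1 µM final) for 1 min. Arachidonic acid released was measured by reversed-phase HPLC with UV at 200 nm, using 3-(4-decyloxyphenyl)propanoic acid as internal standard. Percent inhibition was read at 10 µM test compound. Cell lysis was checked by turbidimetry.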

Each structure is given as a SMILES string. Active and inactive are the calls of the source. The calls are words filed in the database; no cut-off is given here.

What is called IC50 is the concentration needed to halve the response being measured. Read a low IC50 as greater potency. On to `CCCCCCCCCCOc1ccc(OCC(=O)Cn2cc(C(=O)OC)c3cc(C(=O)O)ccc32)cc1`, for which the IC50 in test [1] is 4.3 nM; in test [2] it was 570 nM; in test [3], 0.9 nM.
In the case of `CCCCCCCCc1ccc(OCC(=O)Cn2cc(C(=O)O)c3cc(C(=O)O)ccc32)cc1`, the figures for the IC50 in test [1], in test [2] and in test [3] were 890 nM, 6500 nM and 560 nM, respectively.
In the case of `CCCCCCCCc1ccc(OCC(=O)Cn2ccc3ccc(C(=O)O)cc32)cc1`, the concentration for half-maximal inhibition (IC50) stood at 1100 nM in test [1] and 4700 nM in test [2].
The term inhibition denotes how much of the control response was suppressed. As for `CCCCCCCCc1ccc(OCC(=O)Cn2ccc3cc(C)ccc32)cc1`, the inhibition result in test [4] and in test [5] was “inactive” throughout.
As to `CCCCCCCCc1ccc(OCC(=O)Cn2ccc3ccccc32)cc1`, the inhibition result in test [4] is “inactive”. Moreover, the inhibition in test [5] was found to be 43%.
For `CCCCCCCCc1ccc(OCC(=O)Cn2cc(C=O)c3cc(C(=O)O)ccc32)cc1`, the figures for the half-maximal inhibitory concentration (IC50) in test [1], in test [2] and in test [3] were 16 nM, 380 nM and 9.7 nM, respectively.
`CCCCCCCCc1ccc(OCC(=O)Cn2cc(Cl)c3cc(C(=O)O)ccc32)cc1`: the IC50 was determined as 110 nM in test [1], 1500 nM in test [2] and 120 nM in test [3].
With `CCCCCCCCc1ccc(OCC(=O)Cn2cc(C(C)(C)C)c3cc(C(=O)O)ccc32)cc1`, the results for the IC50 in test [1], in test [2] and in test [3] were 340 nM, 3300 nM and 230 nM, respectively.
For `CCCCCCCCc1ccc(OCC(=O)Cn2ccc3cc(Cl)ccc32)cc1`, the inhibition result in test [4] and in test [5] was “inactive” throughout.
With `CCCCCCCCc1ccc(OCC(=O)Cn2ccc3cc(C(=O)O)ccc32)cc1`, the 50% inhibitory concentration (IC50) in test [2] stood at 410 nM; in test [3], 18 nM.
Regarding `CCCCCCCCc1ccc(OCC(=O)Cn2ccc3cc(C=O)ccc32)cc1`, the results for the IC50 in test [1] and in test [2] were 4300 nM and 4900 nM, respectively.
Regarding `CCCCCCCCc1ccc(OCC(=O)Cn2cc(C#N)c3cc(C(=O)O)ccc32)cc1`, the 50% inhibitory concentration (IC50) is 15 nM in test [1], 370 nM in test [2] and 11 nM in test [3].
In the case of `CCCCCCCCc1ccc(OCC(=O)Cn2ccc3c(C(=O)O)cccc32)cc1`, the inhibition in test [4] and in test [5] was 40% each time.
For `CCCCCCCCc1ccc(OCC(=O)Cn2cc(C(=O)OC)c3cc(C(=O)O)ccc32)cc1`, the half-inhibitory concentration (IC50) turned out to be 4.9 nM in test [1], 1400 nM in test [2] and 1.1 nM in test [3].
With `CCCCCCCCc1ccc(OCC(=O)Cn2cc(C(C)=O)c3cc(C(=O)O)ccc32)cc1`, the IC50 in test [1] turned out to be 16 nM; in test [2], 1000 nM; in test [3], 6.4 nM.
Take `CCCCCCCCc1ccc(OCC(=O)Cn2c(C(=O)O)cc3ccccc32)cc1`: the inhibition entry in test [4] was “inactive”. In test [2], the IC50 amounted to 8000 nM.
Turning to `CCCCCCCCc1ccc(OCC(=O)Cn2ccc3cc(C(=O)OC)ccc32)cc1`, the inhibition in test [4] was determined as 36%; in test [5] it was 40%.
Take `CCCCCCCCc1ccc(OCC(=O)Cn2ccc3cc(C(N)=O)ccc32)cc1`: the IC50 was found to be 120 nM in test [1] and 770 nM in test [2].
Compound `CCCCCCCCCCOc1ccc(OCC(=O)COc2ccc(C(=O)O)cc2)cc1` registered an IC50 in test [2] of 250 nM.
For `CCCCCCCCc1ccc(OCC(=O)Cn2ccc3cc(OC)ccc32)cc1`, the inhibition result in test [4] was “inactive”. Moreover, the inhibition in test [5] turned out to be 37%.
Take `CCCCCCCCCCOc1ccc(OCC(=O)Cn2ccc3cc(C(=O)O)ccc32)cc1`: the 50% inhibitory concentration (IC50) worked out at 20 nM in test [1], 210 nM in test [2] and 7.8 nM in test [3].
In the case of `CCCCCCCCc1ccc(OCC(=O)Cn2cc(C(=O)O)c3ccccc32)cc1`, the inhibition in test [4] and in test [5] was 40% each time.
For `CCCCCCCCc1ccc(OCC(=O)Cn2ccc3cc(C#N)ccc32)cc1`, the results for the inhibition in test [4] and in test [5] were 25% and 46%, respectively.
